Our source for the inhibition values is PubChem BioAssay AID493091 (Sanford-Burnham Center for Chemical Genomics, 2011).

By inhibition is commonly meant the drop in the measured response relative to a control, in per cent.

“And” between values parts separate entries of the source, which are not always exact repeats. Equal values may be shown once. The campaign covered roughly 340,000 compounds. About 3,000 (0.88%) were called active.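 The calls were made as follows: active = inhibition above about 50% at 20 µM (limit read from the data); inactive = the rest.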 For the sample, actives were picked, then their nearest neighbours and some compounds at random.

In this test the target is Carboxy-terminal domain RNA polymerase II polypeptide A small phosphatase 1 (Homo sapiens) (UniProt Q9GZU7). Put plainly: Scp-1 phosphatase inhibitors, primary screen, biochemical, colorimetric, uHTS (AID 493091).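 Also: plate controls were DMSO wells with enzyme for no effect and wells lacking enzyme for full effect.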 The note with it: Recombinant Scp1, phosphopeptide, malachite green phosphate absorbance; at 20 µM; stronger effect = higher value. The essentials: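 Material – SCP-1 phosphatase catalytic domain, residues 76-261 · Buffer or medium – Acidic Tris acetate buffer with magnesium and detergent · Also added – Phospho 17-mer peptide substrate · Compound – single 20 µM dose, 1% DMSO · Times – 45 min room-temperature reaction, 5 min colour, 30 min stabiliser · Technique – Phosphate-binding colour reagent, absorbance read at 630 nm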
Chain of Carboxy-terminal domain RNA polymerase II polypeptide A small phosphatase 1 (Homo sapiens) (Q9GZU7 76-261 limits assumed): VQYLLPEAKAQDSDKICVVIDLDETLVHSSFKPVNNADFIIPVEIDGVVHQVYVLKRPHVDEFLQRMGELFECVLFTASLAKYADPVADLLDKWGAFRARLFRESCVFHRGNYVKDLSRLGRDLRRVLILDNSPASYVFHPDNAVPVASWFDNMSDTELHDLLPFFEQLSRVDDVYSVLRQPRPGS
As for `Cc1nc([N+](=O)[O-])cn1CC(=O)Nc1ccc2c(c1)OCO2`, the inhibition is -4.74% (inactive).
`Cc1cc(C(=O)OCC(=O)NCc2ccco2)c(C)n1-c1ccccc1`: the inhibition is 73.1% (active).
Regarding `COc1ccc2[nH]c3c(C)c4cc[n+](C)cc4c(C)c3c2c1`, the inhibition was 64.5% (active).
The value for `CC(=O)N1CCN(S(=O)(=O)c2cccc(C(=O)NC3CCC(C)CC3)c2)CC1` (stereo not given) was 5.39% (inactive); that for `Nc1ccc2c(c1)C(=Cc1cccnc1)c1ccccc1-2` was -0.04% (inactive).
In the case of `CC1CCN(c2ccc(S(=O)(=O)Nc3cc(C(=O)O)cc(C(=O)O)c3)cc2[N+](=O)[O-])CC1`, the inhibition was 54.5% (active).
Regarding `O=C(COC(=O)CNC(=O)C1CCCCC1)Nc1cccc(F)c1`, the inhibition was -6.06% (inactive).
Regarding `CCNc1nc(NC(C)C)nc(OCCOC(=O)c2ccccc2)n1`, the inhibition is 2.19% (inactive).
On to `C=C1c2c(Cl)ccc(O)c2C(O)=C2C(=O)[C@]3(O)C(O)=C(C(N)=O)C(=O)[C@@H](N(C)C)[C@@H]3[C@@H](O)C12` (stereo not given in full), for which the inhibition was 65.5% (active).
To `N#CCc1c(C#N)c(N)nc(N2CCCC2)c1C#N` belongs -4.92% (inactive); to `CC1CCN(c2ccc(C(=O)Nc3nnc(C4CC4)s3)cc2[N+](=O)[O-])CC1`, -0.75% (inactive).
The value for `Cc1nnc(SCc2ccc(C(=O)c3ccc(Cl)cc3)o2)n1-c1ccccc1` was 7.29% (inactive); that for `C=Cc1ccc(C(=O)N2CCCC(CCC(=O)N3CCN(c4ccccn4)CC3)C2)cc1` (stereo not given) was 87.9% (active).
As for `CC1CCN(C(=O)COC(=O)CCC(=O)c2cccs2)CC1`, the inhibition is 0.96% (inactive).
To `CCOC(=O)C(=Cc1ccccc1OC)C(=O)OCC` belongs -0.82% (inactive); to `CSc1ccc(/C=N/NC(=O)c2cccc(Cl)c2)cc1`, 63.9% (active).
`COc1ccccc1CN(C)C(=O)C1(c2ccc(Cl)cc2)CC1`: the inhibition was -10.7% (inactive).
The value for `Cc1ccccc1NC(=O)CN1C(=O)N/C(=C\c2cccn2-c2cccc(C(=O)O)c2)C1=O` was 65.5% (active).
Turning to `Cc1nn(Cc2ccccc2)c(C)c1C(=O)NCCN1C(=O)S/C(=C\c2ccc(F)cc2)C1=O`, the inhibition was -5.22% (inactive).
On to `COc1ccc(C(=O)C2CCCN(Cc3cccn3-c3ccccn3)C2)c(C)c1` (stereo not given), for which the inhibition is -4.92% (inactive).
`CS(=O)(=O)N(CC(=O)NCc1ccco1)c1ccc2c(c1)OCO2`: the inhibition is 17.7% (inactive).
For `Cc1c(CCOC(=O)CC23CC4CC(CC(C)(C4)C2)C3)sc[n+]1Cc1ccc([N+](=O)[O-])cc1`, the inhibition is 12.7% (inactive) and 5.4% (inactive).
Take `N#CCCN1CCN(S(=O)(=O)c2ccc(S(=O)(=O)NC3CCCCC3)cc2)CC1`: the inhibition is -9.7% (inactive).
Take `CC(Sc1nn(-c2ccc(Cl)cc2)c(=S)s1)C(=O)NCC1CCCO1` (stereo not given): the inhibition is -9% (inactive).
The value for `Cc1ccc(-c2nnc(CN3CCN(C)CC3)o2)cc1` was -6% (inactive).
Consider `Cc1ccc(C)c(NC(=S)NNC(=S)Nc2ccc(C(C)C)cc2)c1`, for which the inhibition was 3.22% (inactive).
Consider `NC(=O)NC(=O)CSc1nc2cc([N+](=O)[O-])ccc2n1-c1cccc(C(F)(F)F)c1`, for which the inhibition is 62.8% (active).
On to `CCN(CC)S(=O)(=O)c1ccc(N2CCOCC2)c(NC(=O)C2COc3ccccc3O2)c1` (stereo not given), for which the inhibition was -9.66% (inactive).
To `O=C(CNC(=O)C12CC3CC(CC(C3)C1)C2)OCC(=O)N1CCCCC1` belongs -0.76% (inactive); to `S=C(NCc1ccc2c(c1)OCO2)NCc1ccco1`, -10.4% (inactive).
For the compound `CCn1cc(C(=O)N2CCN(C3CCCCC3)CC2)c2cc(OC)c(OC)cc2c1=O`, the inhibition was 0% (inactive).
On to `CC(=O)Nc1ccc(N2C(=O)CCC2=O)cc1C`, for which the inhibition is 75.8% (active).
As to `COc1ccc(C(=O)NCc2nnc(SCC(=O)NC3=NCCS3)n2C)cc1`, the inhibition was -3.07% (inactive).
Turning to `O=[N+]([O-])c1ccc(N2CCOCC2)cc1`, the inhibition is -2.71% (inactive).
Consider `CC1(C)CC(CNCCC(c2ccc(F)cc2)c2ccco2)CCO1` (stereo not given), for which the inhibition is -5.21% (inactive).
As for `O=C(O)COCC(=O)NCc1csc2ccc(Cl)cc12`, the inhibition is 11.2% (inactive).
To `O=C(CSc1ncn[nH]1)Nc1ccnc2ccccc12` belongs -9.75% (inactive); to `Cc1c([N+](=O)[O-])c(N)nn1C`, 51% (active).
For the compound `O=C(COc1ccc(Cl)cc1)Nc1ccccc1CO`, the inhibition is -5.63% (inactive).
In the case of `Clc1ccc(Cn2ncc3c(NCc4cccnc4)ncnc32)cc1`, the inhibition was 2.57% (inactive).
For `COC(=O)Cc1c(-c2[nH]c3ccccc3c2CC(=O)OC)[nH]c2ccccc12`, the inhibition was -13.3% (inactive).
For the compound `O=C(NN1C(=O)C2C3C=CC(O3)C2C1=O)c1ccncc1` (stereo not given), the inhibition was 0.55% (inactive).
Take `CCC(C)OC(=O)C(C)Oc1ccc(-c2ccccc2)cc1` (stereo not given): the inhibition is 0.19% (inactive).
As for `CN(CC(=O)Nc1ccc(F)c(F)c1F)C(=O)Cn1cnc2c1c(=O)n(C)c(=O)n2C`, the inhibition was -3.89% (inactive).
Regarding `COc1ccc(S(=O)(=O)c2c[nH]c(=S)[nH]c2=O)cc1Cl`, the inhibition was 52.5% (active).
With `COc1ccccc1NC(=O)CCC(=O)OC(C)C(=O)c1ccccc1` (stereo not given), the inhibition was -10.3% (inactive).
For `CC(C)OCC(O)CN1CCN(C(c2ccccc2)c2ccccc2)CC1` (stereo not given), the inhibition is -1.8% (inactive).
Take `COCCn1c(C)cc(C(=O)COC(=O)CNC(=O)c2ccco2)c1C`: the inhibition was -7.15% (inactive).
To `COc1ccccc1C(=O)NN1C(=O)C2C3C=CC(O3)C2C1=O` (stereo not given) belongs -11.3% (inactive); to `O=C(CCCOc1ccccc1)NNC(=O)c1ccc(Cl)cc1`, 0.5% (inactive).
Turning to `COC(=O)c1cc(S(=O)(=O)Nc2ccc(C)c(F)c2)c[nH]1`, the inhibition was -3.42% (inactive).
For the compound `COc1ccc(C2=Nc3cc(C)ccc3OC2)cc1`, the inhibition is -3.61% (inactive).
Consider `CCCCSc1nnc(-c2ccc(C)cc2)o1`, for which the inhibition was 81.5% (active).
Regarding `Cn1cnc([N+](=O)[O-])c1Sc1ccccc1`, the inhibition is -15.4% (inactive).
To `Cc1c(CCC(=O)O)c(=O)oc2cc3occ(-c4ccccc4)c3cc12` belongs -18.2% (inactive).
